pIC50: −log10 of the molar value. Activity calls are given as the source filed them. The calls are words filed in the database; no cut-off is given here.
The compounds below were run against T1, Aromatase (Homo sapiens, UniProt P11511) (assay: Inhibition of aromatase in human SKBR3 cells by tritiated water release assay). Settings: sk-br-3.
T1 sequence (P11511 whole entry): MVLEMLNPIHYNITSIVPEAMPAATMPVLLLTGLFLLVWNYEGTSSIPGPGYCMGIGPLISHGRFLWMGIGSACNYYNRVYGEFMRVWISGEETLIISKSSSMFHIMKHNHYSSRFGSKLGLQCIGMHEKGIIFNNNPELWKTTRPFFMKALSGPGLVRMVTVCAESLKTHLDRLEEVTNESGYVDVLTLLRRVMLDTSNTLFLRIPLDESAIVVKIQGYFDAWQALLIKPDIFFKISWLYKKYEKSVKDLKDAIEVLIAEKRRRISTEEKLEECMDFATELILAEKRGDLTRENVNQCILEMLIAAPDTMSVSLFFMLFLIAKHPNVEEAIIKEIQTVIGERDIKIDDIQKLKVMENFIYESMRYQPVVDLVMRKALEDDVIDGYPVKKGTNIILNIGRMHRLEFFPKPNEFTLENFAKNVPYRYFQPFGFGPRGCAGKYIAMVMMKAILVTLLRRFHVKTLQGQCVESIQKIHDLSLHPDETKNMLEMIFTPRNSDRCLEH
Type: cell-based
How it was run: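 Subconfluent SK-BR-3 cells were switched to defined DMEM/F12 (human albumin, transferrin, insulin) and treated 24 h at five concentrations in triplicate (0.1% DMSO vehicle). They were then incubated 3 h with 100 nM [1β-3H]-androstenedione. TCA-precipitated medium was chloroform-extracted and charcoal-treated, and 3H2O counted as pmol/h/10^6 cells, normalized by DNA assay. IC50 was taken from sigmoidal dose–response fits.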
`CN(c1ccc([N+](=O)[O-])cc1OCc1ccccc1-c1ccccc1)S(C)(=O)=O` was tested, and the pIC50 was 6.48.
`CS(=O)(=O)Nc1ccc([N+](=O)[O-])cc1OC1CCCC1` gave a pIC50 of 6.06.
In the case of `CN(c1ccc(NC(=O)C2CCCCC2)cc1OCc1ccccc1)S(C)(=O)=O`, the pIC50 was 6.60.
With `O=C(Nc1ccc([N+](=O)[O-])cc1OCc1ccccc1)c1ccccc1` the pIC50 was < 4.60.
Compound `CCCOc1cc([N+](=O)[O-])ccc1NS(C)(=O)=O` has a pIC50 of 5.60.
In the case of `O=C(Nc1ccc([N+](=O)[O-])cc1OCc1ccccc1)c1ccc(Cl)c([N+](=O)[O-])c1`, the pIC50 was < 4.60.
Work on `CN(c1ccc([N+](=O)[O-])cc1OCc1cccc2ccccc12)S(C)(=O)=O` yielded a pIC50 of 5.93.
Work on `CCCOc1cc([N+](=O)[O-])ccc1N(C)S(C)(=O)=O` yielded a pIC50 of 6.12.
`CN(c1ccc(NC(=O)c2ccc3ccccc3c2)cc1OCc1ccccc1)S(C)(=O)=O` was tested, and the pIC50 was 5.97.
For `Cc1ccc(S(=O)(=O)Nc2ccc([N+](=O)[O-])cc2OCc2ccccc2)cc1`, the pIC50 was 4.76.
`CN(c1ccc(NC(=O)c2ccc(Cl)c(Cl)c2)cc1OCc1ccccc1)S(C)(=O)=O` gave a pIC50 of 6.16.
`CN(c1ccc(NC(=O)c2ccc(-c3ccccc3)cc2)cc1OCc1ccccc1)S(C)(=O)=O` was tested, and the pIC50 was 6.92.
Compound `CN(c1ccc([N+](=O)[O-])cc1OC1CCCC1)S(C)(=O)=O` has a pIC50 of 6.36.
Work on `CS(=O)(=O)Nc1ccc([N+](=O)[O-])cc1OCC1CCCCC1` yielded a pIC50 of 5.92.
For `CN(c1ccc([N+](=O)[O-])cc1OCc1ccccc1)S(C)(=O)=O`, the pIC50 was 6.09.
In the case of `CN(c1ccc([N+](=O)[O-])cc1OCc1ccc(F)cc1)S(C)(=O)=O`, the pIC50 was 5.75.
In the case of `CS(=O)(=O)Nc1ccc([N+](=O)[O-])cc1OC1CCCCC1` [NS-398], the pIC50 was 6.17.
For `O=C(Nc1ccc([N+](=O)[O-])cc1OCc1ccccc1)c1ccc([N+](=O)[O-])cc1`, the pIC50 was < 4.60.
Work on `CS(=O)(=O)Nc1ccc([N+](=O)[O-])cc1OCc1ccccc1-c1ccccc1` yielded a pIC50 of 6.59.
Work on `CC(C)c1ccc(COc2cc([N+](=O)[O-])ccc2NS(C)(=O)=O)cc1` yielded a pIC50 of 5.13.
`CN(c1ccc([N+](=O)[O-])cc1OCc1ccc([N+](=O)[O-])cc1)S(C)(=O)=O` showed a pIC50 of 6.31.
With `Cc1ccc(COc2cc([N+](=O)[O-])ccc2N(C)S(C)(=O)=O)cc1` the pIC50 was 5.63.
`CS(=O)(=O)Nc1ccc([N+](=O)[O-])cc1OCc1ccc2ccccc2c1` was tested, and the pIC50 was 5.66.
Compound `CN(c1ccc([N+](=O)[O-])cc1OCc1ccc2ccccc2c1)S(C)(=O)=O` has a pIC50 of 5.57.
`CC(=O)Nc1ccc([N+](=O)[O-])cc1OCc1ccccc1` showed a pIC50 of 5.93.
Work on `CN(c1ccc([N+](=O)[O-])cc1OCc1ccc(Br)cc1)S(C)(=O)=O` yielded a pIC50 of 6.48.
Compound `CCCCCCOc1cc([N+](=O)[O-])ccc1NS(C)(=O)=O` has a pIC50 of 5.57.
`Cc1ccc(C)c(COc2cc([N+](=O)[O-])ccc2NS(C)(=O)=O)c1` was tested, and the pIC50 was 6.43.
With `CS(=O)(=O)Nc1ccc([N+](=O)[O-])cc1OCc1cccc2ccccc12` the pIC50 was 5.24.
For `CS(=O)(=O)Nc1ccc([N+](=O)[O-])cc1OCc1ccc(F)cc1`, the pIC50 was 6.24.
`COc1ccc(COc2cc([N+](=O)[O-])ccc2NS(C)(=O)=O)cc1` was tested, and the pIC50 was 5.11.
Work on `CS(=O)(=O)Nc1ccc([N+](=O)[O-])cc1OCCc1ccccc1` yielded a pIC50 of 6.64.
`CC(C)Oc1cc([N+](=O)[O-])ccc1N(C)S(C)(=O)=O` showed a pIC50 of 5.55.
For `CCC(CC)Oc1cc([N+](=O)[O-])ccc1NS(C)(=O)=O`, the pIC50 was 6.52.
With `O=C(Nc1ccc([N+](=O)[O-])cc1OCc1ccccc1)c1cccc([N+](=O)[O-])c1` the pIC50 was < 4.60.
In the case of `O=C(Nc1ccc([N+](=O)[O-])cc1OCc1ccccc1)c1ccc(Cl)c(Cl)c1`, the pIC50 was < 4.60.
In the case of `CN(c1ccc([N+](=O)[O-])cc1OCc1ccc(Cl)cc1)S(C)(=O)=O`, the pIC50 was 5.62.
For `CN(c1ccc(NC(=O)c2ccc(Cl)c([N+](=O)[O-])c2)cc1OCc1ccccc1)S(C)(=O)=O`, the pIC50 was 6.16.
`CN(c1ccc(NC(=O)c2ccccc2)cc1OCc1ccccc1)S(C)(=O)=O` was tested, and the pIC50 was 5.75.
In the case of `CC(C)Oc1cc([N+](=O)[O-])ccc1NS(C)(=O)=O`, the pIC50 was 5.23.
Compound `CN(c1ccc([N+](=O)[O-])cc1OCCc1ccccc1)S(C)(=O)=O` has a pIC50 of 6.28.
`CS(=O)(=O)Nc1ccc([N+](=O)[O-])cc1OCc1ccccc1` was tested, and the pIC50 was 5.67.
In the case of `O=C(Nc1ccc([N+](=O)[O-])cc1OCc1ccccc1)c1ccc2ccccc2c1`, the pIC50 was < 4.60.
Work on `CS(=O)(=O)Nc1ccc([N+](=O)[O-])cc1OCc1ccc(-c2ccccc2)cc1` yielded a pIC50 of 6.07.
Compound `CCCCCCOc1cc([N+](=O)[O-])ccc1N(C)S(C)(=O)=O` has a pIC50 of 5.35.
Work on `CCC(CC)Oc1cc([N+](=O)[O-])ccc1N(C)S(C)(=O)=O` yielded a pIC50 of 6.64.
`Cc1ccc(COc2cc([N+](=O)[O-])ccc2NS(C)(=O)=O)cc1` showed a pIC50 of 5.76.
Compound `CN(c1ccc([N+](=O)[O-])cc1OCc1ccc(-c2ccccc2)cc1)S(C)(=O)=O` has a pIC50 of 6.19.
`COc1ccc(COc2cc([N+](=O)[O-])ccc2N(C)S(C)(=O)=O)cc1` was tested, and the pIC50 was 6.33.
`CN(c1ccc(NC(=O)c2ccc(C#N)cc2)cc1OCc1ccccc1)S(C)(=O)=O` showed a pIC50 of 6.36.
For `N#Cc1ccc(C(=O)Nc2ccc([N+](=O)[O-])cc2OCc2ccccc2)cc1`, the pIC50 was < 4.60.
In the case of `CC(=O)Nc1ccc(N(C)S(C)(=O)=O)c(OCc2ccccc2)c1`, the pIC50 was 4.78.
For `CS(=O)(=O)Nc1ccc([N+](=O)[O-])cc1OCc1ccc(Br)cc1`, the pIC50 was 5.23.
For `CCCCCCCCCOc1cc([N+](=O)[O-])ccc1N(C)S(C)(=O)=O`, the pIC50 was 5.40.
`CS(=O)(=O)Nc1ccc([N+](=O)[O-])cc1OCc1ccc([N+](=O)[O-])cc1` showed a pIC50 of 6.40.
`O=C(Nc1ccc([N+](=O)[O-])cc1OCc1ccccc1)c1ccc(-c2ccccc2)cc1` was tested, and the pIC50 was < 4.60.
`CCCCCCCCCOc1cc([N+](=O)[O-])ccc1NS(C)(=O)=O` showed a pIC50 of 6.04.
`CS(=O)(=O)Nc1ccc([N+](=O)[O-])cc1OCc1ccc(Cl)cc1` showed a pIC50 of 6.54.
For `CN(c1ccc([N+](=O)[O-])cc1OCC1CCCCC1)S(C)(=O)=O`, the pIC50 was 6.02.
`CN(c1ccc(N)cc1OCc1ccccc1)S(C)(=O)=O` gave a pIC50 of 5.96.
For `O=[N+]([O-])c1ccc(S(=O)(=O)Nc2ccc([N+](=O)[O-])cc2OCc2ccccc2)cc1`, the pIC50 was 5.66.
`O=C(Nc1ccc([N+](=O)[O-])cc1OCc1ccccc1)C1CCCCC1` was tested, and the pIC50 was < 4.60.
Compound `CN(c1ccc([N+](=O)[O-])cc1OC1CCCCC1)S(C)(=O)=O` has a pIC50 of 6.33.

The compounds below were run on SK-BR-3 (assay: Cytotoxicity against human SKBR3 cells by diphenylamine DNA assay). Settings: not given.
Type: functional, cell-based
`Cc1ccc(C)c(COc2cc([N+](=O)[O-])ccc2N(C)S(C)(=O)=O)c1` was tested, and the Activity was “Active”.
For `CC(C)c1ccc(COc2cc([N+](=O)[O-])ccc2N(C)S(C)(=O)=O)cc1`, the Activity was “Active”.

From ChEMBL document CHEMBL1143195, “Novel sulfonanilide analogs decrease aromatase activity in breast cancer cells: synthesis, biological evaluation, and ligand-based pharmacophore identification” (J Med Chem, 2008)
